From ChEMBL document CHEMBL5046272, “Discovery of Potent, Selective, and In Vivo Efficacious AKT Kinase Protein Degraders via Structure-Activity Relationship Studies” (J Med Chem, 2022) come the findings set out here.

Test [1] is described as follows: Protac activity at CRBN/AKT in human BT-474 cells assessed as inhibition of downstream signalling by measuring reduction in PRAS40 phosphorylation at T246 residue at 1 to 10 uM measured after 24 hrs Western blot analysis. The note with it: dose 1-10 µM. In general terms: In western blotting, separated proteins are transferred to a membrane and probed.
The nature of test [2]: Protac activity at CRBN/AKT in human BT-474 cells assessed as reduction in AKT protein level at 1 to 10 uM measured after 24 hrs by Western blot analysis. To be noted: dose 1-10 µM.
For test [3], the target named is T1, von Hippel-Lindau disease tumor suppressor/AKT (Homo sapiens) (UniProt P31751+Q9Y243+P31749+P40337). Put plainly: Protac activity at VHL/AKT in human BT-474 cells assessed as reduction in total AKT protein level at 1 to 10 uM measured after 24 hrs by Western blot analysis. The test is classed as cell-based. To be noted: dose 1-10 µM. In short, it runs like this: (§1)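 BT474 cells treated 24 h at 1, 5 or 10 μM, alongside AZD5363 (1 μM) and the matching E3 ligand VHL-1 or pomalidomide (1 μM). Lysates in urea/SDS sample buffer were run on 4–12% Bis-Tris gels and blotted to PVDF. Blots probed for total AKT, P-AKT S473, P-PRAS40 T246 and P-S6 S240/244, with β-actin loading control and chemiluminescent detection.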

Test [4] has as its system BT-474. Put plainly: Inhibition of colony formation in human BT-474 cells at 0.1 to 10 uM incubated for 14 days by replacing culture medium for every 2 days by crystal violet staining based assay. The class given is functional, cell-based. The note with it: dose 0.1-10 µM, time 14.0 day. The method, boiled down:
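BT474 cells cultured 14 days with compound. Medium plus compound was replaced every 2 days. Viable cells were then stained with 0.5% crystal violet.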

Test [5] can be described thus: Protac activity at CRBN/AKT in human BT-474 cells assessed as reduction in AKT protein level at 10 uM measured after 24 hrs by Western blot analysis.
Test [6] has as its target RAC-gamma serine/threonine-protein kinase (Homo sapiens, UniProt Q9Y243). The test is described as follows: Binding affinity to DNA-tagged AKT3 (unknown origin) assessed as dissociation constant by q-PCR based competitive binding assay. In short, it runs like this:
(§2)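 KINOMEscan competition binding: DNA-tagged kinase competes between test compound and an immobilized active-site ligand, with bound kinase read by qPCR of the tag. Kd fitted from an 11-point threefold dilution series (top 30 μM) plus three DMSO control points, run in duplicate.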

The target in test [7] is RAC-alpha serine/threonine-protein kinase (Homo sapiens, UniProt P31749). The test is described as follows: Binding affinity to DNA-tagged AKT1 (unknown origin) assessed as dissociation constant by q-PCR based competitive binding assay. The method, boiled down:
as §2

In test [8] the test system is MDA-MB-468. Put plainly: Antiproliferative activity against human MDA-MB-468 cells assessed as cell growth by measured after 5 days by IncuCyte zoom live cell analysis. The class given is functional. The note with it: MDA-MB-468, 120 h, time 5 day. In short, it runs like this: (§3)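 Cells grown in DMEM with 10% FBS at 37 °C, 5% CO₂. Seeded at 1–3 × 10³ cells/well in triplicate with serial compound dilutions for 5 days. Growth was taken as confluence from IncuCyte phase-contrast images of live cells. Three independent experiments.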

Test [9] deals with PC-3. The test is described as follows: Antiproliferative activity against human PC-3 cells assessed as inhibition of cell growth measured after 5 days by IncuCyte zoom live cell analysis. The note with it: PC-3, 120 h, time 5 day. The test is classed as functional. The method, boiled down: as §3
Test [10] concerns the target T1, von Hippel-Lindau disease tumor suppressor/AKT (Homo sapiens). Put plainly: Protac activity at VHL/AKT in human BT-474 cells assessed as inhibition of downstream signalling by measuring reduction in PRAS40 phosphorylation at T246 residue at 5 uM measured after 24 hrs Western blot analysis. The test is classed as cell-based. The method, boiled down:
as §1

Calls of active or inactive are those of the source. The calls are words filed in the database; no cut-off is given here.

Chain of RAC-alpha serine/threonine-protein kinase (P31749 whole entry): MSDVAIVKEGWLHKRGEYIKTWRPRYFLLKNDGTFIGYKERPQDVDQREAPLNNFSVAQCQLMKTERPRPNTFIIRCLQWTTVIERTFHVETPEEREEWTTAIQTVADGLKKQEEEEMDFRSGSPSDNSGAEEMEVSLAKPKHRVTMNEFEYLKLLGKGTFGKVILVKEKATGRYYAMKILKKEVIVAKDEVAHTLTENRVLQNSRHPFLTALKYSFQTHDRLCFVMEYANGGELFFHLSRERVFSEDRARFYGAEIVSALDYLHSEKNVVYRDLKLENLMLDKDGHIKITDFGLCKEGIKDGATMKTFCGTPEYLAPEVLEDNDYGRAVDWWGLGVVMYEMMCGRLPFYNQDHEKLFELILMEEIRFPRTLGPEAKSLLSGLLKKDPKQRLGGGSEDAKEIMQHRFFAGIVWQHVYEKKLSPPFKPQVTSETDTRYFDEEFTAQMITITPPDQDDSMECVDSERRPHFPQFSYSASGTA
Chain of RAC-gamma serine/threonine-protein kinase (Q9Y243 whole entry): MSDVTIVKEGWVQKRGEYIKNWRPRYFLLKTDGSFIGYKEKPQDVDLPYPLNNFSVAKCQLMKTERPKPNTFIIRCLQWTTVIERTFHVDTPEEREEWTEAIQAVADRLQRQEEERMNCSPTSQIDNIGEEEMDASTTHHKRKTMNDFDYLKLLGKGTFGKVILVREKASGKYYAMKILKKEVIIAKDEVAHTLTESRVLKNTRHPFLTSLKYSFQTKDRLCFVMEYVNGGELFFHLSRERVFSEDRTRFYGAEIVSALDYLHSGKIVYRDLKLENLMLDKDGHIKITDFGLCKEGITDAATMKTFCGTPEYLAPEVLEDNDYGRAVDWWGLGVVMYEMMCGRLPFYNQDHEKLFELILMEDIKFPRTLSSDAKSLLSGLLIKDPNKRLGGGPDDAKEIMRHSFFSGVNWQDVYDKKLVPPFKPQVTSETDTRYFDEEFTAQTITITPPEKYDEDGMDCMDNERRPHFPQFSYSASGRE

As for `NC1(C(=O)N[C@@H](CCN2CCN(C(=O)CCCCCNc3cccc4c3C(=O)N(C3CCC(=O)NC3=O)C4=O)CC2)c2ccc(Cl)cc2)CCN(c2ncnc3[nH]ccc23)CC1` (stereo partly specified), the inhibition result in [1] is “Active”. Moreover, in test [2], the outcome was Active.

For `Cc1ncsc1-c1ccc(CNC(=O)[C@@H]2C[C@@H](O)CN2C(=O)[C@@H](NC(=O)CCOCCOCCC(=O)N2CCN(CC[C@H](NC(=O)C3(N)CCN(c4ncnc5[nH]ccc45)CC3)c3ccc(Cl)cc3)CC2)C(C)(C)C)cc1`, the outcome in [3] was inactive.

On to `NC1(C(=O)N[C@@H](CCN2CCN(C(=O)CNc3cccc4c3C(=O)N(C3CCC(=O)NC3=O)C4=O)CC2)c2ccc(Cl)cc2)CCN(c2ncnc3[nH]ccc23)CC1` (stereo partly specified), for which the outcome in [2] was inactive.

Consider `Cc1ncsc1-c1ccc(CNC(=O)[C@@H]2C[C@@H](O)CN2C(=O)[C@@H](NC(=O)CCCCCCCCCCCC(=O)N2CCN(CC[C@H](NC(=O)C3(N)CCN(c4ncnc5[nH]ccc45)CC3)c3ccc(Cl)cc3)CC2)C(C)(C)C)cc1`, for which the inhibition result in [4] is “Active”.

Regarding `Cc1ncsc1-c1ccc(CNC(=O)[C@@H]2C[C@@H](O)CN2C(=O)[C@@H](NC(=O)CCC(=O)N2CCN(CC[C@H](NC(=O)C3(N)CCN(c4ncnc5[nH]ccc45)CC3)c3ccc(Cl)cc3)CC2)C(C)(C)C)cc1`, in test [3], the outcome was inactive.

Take `NC1(C(=O)N[C@@H](CCN2CCN(C(=O)CCCCCCNc3cccc4c3C(=O)N(C3CCC(=O)NC3=O)C4=O)CC2)c2ccc(Cl)cc2)CCN(c2ncnc3[nH]ccc23)CC1` (stereo partly specified): the result in test [2] was inactive.

Regarding `NC1(C(=O)N[C@@H](CCN2CCN(C(=O)CCOCCOCCOCCOCCOCCNc3cccc4c3CN(C3CCC(=O)NC3=O)C4=O)CC2)c2ccc(Cl)cc2)CCN(c2ncnc3[nH]ccc23)CC1` (stereo partly specified), in test [5], the result was inactive.

For the molecule `Cc1ncsc1-c1ccc(CNC(=O)[C@@H]2C[C@@H](O)CN2C(=O)[C@@H](NC(=O)CCOCCOCCOCCOCCOCCC(=O)N2CCN(CC[C@H](NC(=O)C3(N)CCN(c4ncnc5[nH]ccc45)CC3)c3ccc(Cl)cc3)CC2)C(C)(C)C)cc1`, the outcome in [3] was inactive.

In the case of `NC1(C(=O)N[C@@H](CCN2CCN(C(=O)CCOCCOCCOCCOCCOCCOc3cccc4c3C(=O)N(C3CCC(=O)NC3=O)C4=O)CC2)c2ccc(Cl)cc2)CCN(c2ncnc3[nH]ccc23)CC1` (stereo partly specified), the outcome in [5] was inactive. In addition, the inhibition result in test [4] was “inactive”.

With `Cc1ncsc1-c1ccc(CNC(=O)[C@@H]2C[C@@H](O)CN2C(=O)[C@@H](NC(=O)COCC(=O)N2CCN(CC[C@H](NC(=O)C3(N)CCN(c4ncnc5[nH]ccc45)CC3)c3ccc(Cl)cc3)CC2)C(C)(C)C)cc1`, in [3], the outcome was Active.

`NC1(C(=O)N[C@@H](CCN2CCN(C(=O)CCNc3cccc4c3C(=O)N(C3CCC(=O)NC3=O)C4=O)CC2)c2ccc(Cl)cc2)CCN(c2ncnc3[nH]ccc23)CC1` (stereo partly specified): in [2], the outcome was inactive.

On to `Cc1ncsc1-c1ccc(CNC(=O)[C@@H]2C[C@@H](OCc3ccccc3)CN2C(=O)[C@@H](NC(=O)CCCCCCCCCCC(=O)N2CCN(CC[C@H](NC(=O)C3(N)CCN(c4ncnc5[nH]ccc45)CC3)c3ccc(Cl)cc3)CC2)C(C)(C)C)cc1`, for which the Kd in test [6] worked out at 2.9 µM; in test [7], 0.15 µM.

For `NC1(C(=O)N[C@@H](CCN2CCN(C(=O)CCOCCNc3cccc4c3C(=O)N(C3CCC(=O)NC3=O)C4=O)CC2)c2ccc(Cl)cc2)CCN(c2ncnc3[nH]ccc23)CC1` (stereo partly specified), in test [5], the result was Active.

Consider `Cc1ncsc1-c1ccc([C@H](C)NC(=O)[C@@H]2C[C@@H](O)CN2C(=O)[C@@H](NC(=O)CCCCCCCCCC(=O)N2CCN(CC[C@H](NC(=O)C3(N)CCN(c4ncnc5[nH]ccc45)CC3)c3ccc(Cl)cc3)CC2)C(C)(C)C)cc1`, for which, in test [4], the inhibition result is “Active”.

`Cc1ncsc1-c1ccc(CNC(=O)[C@@H]2C[C@@H](O)CN2C(=O)[C@@H](NC(=O)COCCOCCOCCOCCOCC(=O)N2CCN(CC[C@H](NC(=O)C3(N)CCN(c4ncnc5[nH]ccc45)CC3)c3ccc(Cl)cc3)CC2)C(C)(C)C)cc1`: the outcome in [3] was inactive.

Take `Cc1ncsc1-c1ccc(CNC(=O)[C@@H]2C[C@@H](O)CN2C(=O)[C@@H](NC(=O)CCOCCOCCOCCOCCC(=O)N2CCN(CC[C@H](NC(=O)C3(N)CCN(c4ncnc5[nH]ccc45)CC3)c3ccc(Cl)cc3)CC2)C(C)(C)C)cc1`: the outcome in test [3] was inactive.

For `NC1(C(=O)N[C@@H](CCO)c2ccc(Cl)cc2)CCN(c2nc[nH]c3nccc2-3)CC1` [CAPIVASERTIB], the values for the GI50 in test [8] and in test [9] were 3.8 µM and 6.5 µM, respectively.

Take `Cc1ncsc1-c1ccc(CNC(=O)[C@@H]2C[C@@H](O)CN2C(=O)[C@@H](NC(=O)COCCOCCOCC(=O)N2CCN(CC[C@H](NC(=O)C3(N)CCN(c4ncnc5[nH]ccc45)CC3)c3ccc(Cl)cc3)CC2)C(C)(C)C)cc1`: in [3], the result was inactive.

Consider `NC1(C(=O)N[C@@H](CCN2CCN(C(=O)CCCNc3cccc4c3C(=O)N(C3CCC(=O)NC3=O)C4=O)CC2)c2ccc(Cl)cc2)CCN(c2ncnc3[nH]ccc23)CC1` (stereo partly specified), for which, in test [1], the inhibition entry is “Active”. The result in [2] was Active.

`NC1(C(=O)N[C@@H](CCN2CCN(C(=O)CCOCCOCCOCCOCCOCCNc3cccc4c3C(=O)N(C3CCC(=O)NC3=O)C4=O)CC2)c2ccc(Cl)cc2)CCN(c2ncnc3[nH]ccc23)CC1` (stereo partly specified): the 50% growth inhibitory concentration (GI50) in test [8] turned out to be 4.8 µM; in test [9], 10.8 µM.

With `Cc1ncsc1-c1ccc(CNC(=O)[C@@H]2C[C@@H](O)CN2C(=O)[C@@H](NC(=O)CCOCCC(=O)N2CCN(CC[C@H](NC(=O)C3(N)CCN(c4ncnc5[nH]ccc45)CC3)c3ccc(Cl)cc3)CC2)C(C)(C)C)cc1`, the result in test [3] was inactive.

As to `NC1(C(=O)N[C@@H](CCN2CCN(C(=O)CCCCNc3cccc4c3C(=O)N(C3CCC(=O)NC3=O)C4=O)CC2)c2ccc(Cl)cc2)CCN(c2ncnc3[nH]ccc23)CC1` (stereo partly specified), the outcome in test [2] was Active.

As for `CN1C(=O)CCC(N2C(=O)c3cccc(NCCOCCOCCOCCOCCOCCC(=O)N4CCN(CC[C@H](NC(=O)C5(N)CCN(c6ncnc7[nH]ccc67)CC5)c5ccc(Cl)cc5)CC4)c3C2=O)C1=O` (stereo partly specified), the Kd in test [6] turned out to be 0.023 µM; in test [7], 0.0055 µM.

`Cc1ncsc1-c1ccc(CNC(=O)[C@@H]2C[C@@H](O)CN2C(=O)[C@@H](NC(=O)CCCCC(=O)N2CCN(CC[C@H](NC(=O)C3(N)CCN(c4ncnc5[nH]ccc45)CC3)c3ccc(Cl)cc3)CC2)C(C)(C)C)cc1`: the inhibition entry in [10] is “inactive”. Also, the outcome in test [3] was Active.

For the molecule `NC1(C(=O)N[C@@H](CCN2CCN(C(=O)CCCCCCCNc3cccc4c3C(=O)N(C3CCC(=O)NC3=O)C4=O)CC2)c2ccc(Cl)cc2)CCN(c2ncnc3[nH]ccc23)CC1` (stereo partly specified), the outcome in test [2] was inactive.

In the case of `Cc1ncsc1-c1ccc(CNC(=O)[C@@H]2C[C@@H](O)CN2C(=O)[C@@H](NC(=O)CCOCCOCCOCCC(=O)N2CCN(CC[C@H](NC(=O)C3(N)CCN(c4ncnc5[nH]ccc45)CC3)c3ccc(Cl)cc3)CC2)C(C)(C)C)cc1`, in test [3], the result was inactive.

Take `Cc1ncsc1-c1ccc(CNC(=O)[C@@H]2C[C@@H](O)CN2C(=O)[C@@H](NC(=O)CCCCCCCCCC(=O)N2CCN(CC[C@H](NC(=O)C3(N)CCN(c4ncnc5[nH]ccc45)CC3)c3ccc(Cl)cc3)CC2)C(C)(C)C)cc1`: in test [4], the inhibition entry is “Active”.

As for `Cc1ncsc1-c1ccc(CNC(=O)[C@@H]2C[C@@H](O)CN2C(=O)[C@@H](NC(=O)CCCCCC(=O)N2CCN(CC[C@H](NC(=O)C3(N)CCN(c4ncnc5[nH]ccc45)CC3)c3ccc(Cl)cc3)CC2)C(C)(C)C)cc1`, in test [10], the inhibition entry was “inactive”. For the same molecule, the outcome in test [3] was Active.

On to `NC1(C(=O)N[C@@H](CCN2CCN(C(=O)CCOCCOCCOCCOCCOCCCc3cccc4c3C(=O)N(C3CCC(=O)NC3=O)C4=O)CC2)c2ccc(Cl)cc2)CCN(c2ncnc3[nH]ccc23)CC1` (stereo partly specified), for which, in [5], the result was inactive. Also, the inhibition entry in test [4] is “inactive”.

Turning to `Cc1ncsc1-c1ccc(CNC(=O)[C@@H]2C[C@@H](O)CN2C(=O)[C@@H](NC(=O)CCCC(=O)N2CCN(CC[C@H](NC(=O)C3(N)CCN(c4ncnc5[nH]ccc45)CC3)c3ccc(Cl)cc3)CC2)C(C)(C)C)cc1`, the outcome in test [3] was inactive.

Regarding `Cc1ncsc1-c1ccc(CNC(=O)[C@@H]2C[C@@H](O)CN2C(=O)[C@@H](NC(=O)COCCOCC(=O)N2CCN(CC[C@H](NC(=O)C3(N)CCN(c4ncnc5[nH]ccc45)CC3)c3ccc(Cl)cc3)CC2)C(C)(C)C)cc1`, the outcome in test [3] was inactive.

For orientation: Kd means the equilibrium constant for the complex coming apart. One may read the GI50 as the concentration at which growth is held to half of that of the control.
